Test results reported in ChEMBL document CHEMBL2406922, “Synthesis and Metabolic Studies of Host Directed Inhibitors for Anti Viral Therapy” (ACS Med Chem Lett, 2013).

How the values were obtained:
[1] = Antiviral activity against Measles virus Edmonston infected in african green monkey Vero cells after 20 hrs by luciferase reporter gene assay; type: functional, cell-based, Measles virus strain Edmonston; conditions: Measles morbillivirus
Procedure, shortened: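 Cells seeded at 3×10^4/well and incubated 20 h, then infected with Renilla luciferase-expressing recombinant MeV-Edmonston (recMeV-ren) at MOI 0.2 TCID50/cell. Luciferase substrate added 28 h post-infection; bioluminescence read to quantify reporter expression.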

[2] = tested on: Influenza A virus; assay: Antiviral activity against Influenza A virus A/sw/Texas/2009(H1N1) virus by firefly luciferase reporter gene assay; type: functional, organism-based
Procedure, shortened: (§1)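 293T cells were transfected with an IAV firefly-luciferase minigenome reporter plasmid (1 µg/10^5 cells), cryopreserved 28 h post-transfection, thawed, and seeded at 3×10^4 cells/well. After 20 h they were infected with TPCK-trypsin-activated IAV (MOI 0.1 pfu/cell). Luciferase bioluminescence was read 28 h post-infection after adding Bright-Glo or Dual-Glo substrate.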

[3] = tested on: Influenza A virus; assay: Antiviral activity against Influenza A virus A/Aichi/1968(H3N2) by firefly luciferase reporter gene assay; type: functional, organism-based; procedure, shortened: as §1
[4] = tested on: Influenza A virus; assay: Antiviral activity against Influenza A virus WSN/1933 (H1N1) infected in human 293T cells after 20 hrs by luciferase reporter gene assay; type: functional, organism-based; conditions: A/WSN/1933(H1N1), HEK-293T; procedure, shortened: as §1
[5] = tested on: Respiratory syncytial virus; assay: Antiviral activity against Respiratory syncytial virus by firefly luciferase reporter gene assay; type: functional, organism-based; conditions: human respiratory syncytial virus
[6] = tested on: Liver; assay: (§2) Half life in human liver S9 fraction; type: ADME, subcellular; conditions: s9
[7] = Half life in hamster liver S9 fraction; type: ADME, subcellular; conditions: cricetinae
[8] = Solubility of the compound at pH 7.4; type: physicochemical; conditions: buffer
[9] = as §2; type: ADME, subcellular; conditions: liver S9 fraction

Row | SMILES | EC50 [1] [µM] | EC50 [4] [µM] | also measured
1 | CCOC(=O)Cn1c(-c2nonc2NC(=O)c2ccccc2F)nc2ccccc21 | 0.023 | 0.012 | EC50 [2]: 0.1 µM; EC50 [3]: 0.05 µM; EC50 [5]: 0.14 µM
2 | C#CCn1c([S+](=O)([O-])Cc2ccc(F)cc2)nc(-c2ccccc2)c1-c1ccccc1 | 0.74 | 0.5 | EC50 [2]: 0.2 µM; t1/2 [6]: 19 min; EC50 [3]: 0.92 µM; half-life [7]: < 2.5 min; EC50 [5]: 0.45 µM
3 | COc1ccc(-n2c(SC(C)C(=O)Nc3ccc(C)cc3Cl)nc3ccccc32)cc1 (stereo unspecified) |  |  | EC50 [2]: 0.04 µM; EC50 [5]: 0.07 µM
4 | Cn1c(S(=O)(=O)C(F)(F)c2ccccc2)nc(-c2ccccc2)c1-c1ccccc1 | > 10 | > 10 | 
5 | Cn1c(S(=O)(=O)C(F)(F)c2ccc(F)cc2)nc(-c2ccc(F)cc2)c1-c1ccc(F)cc1 | > 10 | > 10 | t1/2 [6]: > 90 min; half-life [7]: 54 min
6 | Cn1c(S(=O)(=O)Nc2ccccc2)nc(-c2ccccc2)c1-c1ccccc1 | > 10 | > 10 | t1/2 [6]: 27 min; half-life [7]: < 2.5 min
7 | Cn1c(C(=O)Nc2ccccc2F)nc(-c2ccccc2)c1-c1ccccc1 | 9 | 10 | 
8 | Cn1c(C(=O)Nc2ccccc2[N+](=O)[O-])nc(-c2ccccc2)c1-c1ccccc1 | 9 | 6 | 
9 | Cn1c(C(=O)Cc2ccccc2)nc(-c2ccccc2)c1-c1ccccc1 | > 10 | 10 | t1/2 [6]: > 90 min; half-life [7]: 5 min
10 | Cn1c(C(O)Cc2ccccc2)nc(-c2ccccc2)c1-c1ccccc1 (stereo unspecified) | > 10 | > 10 | 
11 | Cn1c(CCc2ccccc2)nc(-c2ccccc2)c1-c1ccccc1 | 6 | 10 | 
12 | CN(Cc1nc(-c2ccccc2)c(-c2ccccc2)n1C)c1ccccc1 | 0.91 | 0.88 | solubility [8]: < 15 µg/mL; t1/2 [6]: 165 min; half-life [7]: < 5 min
13 | CN(Cc1nc(-c2ccccc2)c(-c2ccccc2)n1C)c1ccc(O)cc1 | 10 | 10 | 
14 | CN(Cc1nc(-c2ccccc2)c(-c2ccccc2)n1C)c1ccccc1C(=O)O | 3 | 3 | solubility [8]: > 300 µg/mL
15 | CN(Cc1nc(-c2ccccc2)c(-c2ccccc2)n1C)c1ccccn1 | 10 | 10 | 
16 | Cn1c(CN(Cc2ccccc2)c2ccccc2)nc(-c2ccccc2)c1-c1ccccc1 | > 10 | > 10 | 
17 | CCN(Cc1nc(-c2ccccc2)c(-c2ccccc2)n1C)c1ccccc1 | 10 | 10 | 
18 | CCOC(=O)Cn1c(-c2ncsc2NC(=O)c2c(F)cccc2F)nc2ccccc21 | 10 | 10 | 

Row | SMILES | EC50 [1] [µM] | EC50 [4] [µM] | also measured
19 | CC(C)n1c(-c2csc(NC(=O)c3c(F)cccc3F)n2)nc2ccccc21 | 10 | 4 | 
20 | O=C(O)Cn1c(-c2csc(NC(=O)c3c(F)cccc3F)n2)nc2ccccc21 | > 10 | > 10 | 
21 | Cn1cc(NC(=O)c2ccccc2F)c(-c2nc3ccccc3[nH]2)n1 | > 10 | > 10 | 
22 | Nc1ccc(C(=O)Cn2c(-c3nccnc3NC(=O)c3ccccc3)nc3ccccc32)cc1 | > 10 | > 10 | 
23 | O=S(=O)(Cc1ccccc1)c1nc(-c2ccccc2)c(-c2ccccc2)[nH]1 | > 10 | > 10 | t1/2 [6]: 14 min; half-life [7]: < 2.5 min
24 | Cn1c(S(=O)(=O)Cc2ccccc2)nc(-c2ccccc2)c1-c1ccccc1 | 4 | 0.3 | half-life [9]: 2 min; half-life [7]: < 2.5 min
25 | Cn1c(S(=O)(=O)Cc2ccc(F)cc2)nc(-c2ccc(F)cc2)c1-c1ccc(F)cc1 | > 10 | > 10 | t1/2 [6]: < 2.5 min; half-life [7]: < 2.5 min
26 | CCn1c(S(=O)(=O)Cc2ccccc2)nc(-c2ccccc2)c1-c1ccccc1 | 1 | 2 | 
27 | O=S(=O)(Cc1ccccc1)c1nc(-c2ccccc2)c(-c2ccccc2)n1Cc1ccccc1 | > 10 | 10 | 
28 | C=CCn1c(S(=O)(=O)Cc2ccc(F)cc2)nc(-c2ccccc2)c1-c1ccccc1 | 4.6 | 4.2 | 
29 | Cn1c(S(=O)(=O)Cc2ccncc2)nc(-c2ccccc2)c1-c1ccccc1 | > 10 | > 10 | 
30 | Cn1c(S(=O)(=O)Cc2cccnc2)nc(-c2ccccc2)c1-c1ccccc1 | 9 | > 10 | 
31 | Cn1c(S(=O)(=O)Cc2ccc(F)cc2)nc(-c2ccc(F)cc2)c1-c1ccncc1 | > 10 | > 10 | 
32 | Cn1c(S(=O)(=O)Cc2ccc(F)cc2)nc(-c2ccc(F)cc2)c1-c1cccnc1 | > 10 | > 10 | 
33 | Cn1c(SCc2ccccc2)nc(-c2ccccc2)c1-c1ccccc1 | 6 | 0.4 | t1/2 [6]: 15 min; half-life [7]: 3 min
34 | O=C(Nc1nonc1-c1nc2ccccc2[nH]1)c1ccccc1F | > 10 | > 10 | 
35 | Nc1ccc(C(=O)Cn2c(-c3nonc3NC(=O)c3ccccc3F)nc3ccccc32)cc1 | 0.4 | 0.7 | 
